Measured values from ChEMBL document CHEMBL1121388, “Analgesic narcotic antagonists. 2. 8-Alkymorphinan-6-ones” (J Med Chem, 1980).
Active and inactive are the calls of the source. The rule behind the calls is not given here.

Experiments:
Mus musculus = assay: The effective dose was measured by using mouse writhing assay after the compound administered subcutaneously.; type: functional; settings: sc
In short: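 Analgesia in the mouse writhing test induced by acetic acid, with compound given subcutaneously. Salts were dissolved in distilled H₂O; free bases were dissolved by dropwise 1 N HCl and then diluted.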

Rattus norvegicus [1] = assay: The Effective dose was measured by using rat tail flick assay after the compound administered subcutaneously; lethal at the given dose; type: organism-based; settings: in vivo, sc
In short: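 Agonist activity in the rat heat-stimulus tail-flick test. Drug was given subcutaneously and rats were tested 20 min after dosing. Salts were dissolved in distilled H₂O; free bases were dissolved with dropwise 1 N HCl and then diluted. ED₅₀ or inactivity/lethality recorded at the dose indicated.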

Rattus norvegicus [2] = assay: The Effective dose was measured by using rat tail flick assay after the compound administered intraperitoneally at a dose of 7.7 umol/kg; IA means inactive at the given dose; type: functional, organism-based
Rattus norvegicus [3] = assay: The %change in weight from day 0 to day 3 after administering the compound at dose of 40 (mg/kg)/day in rat; type: functional
In short: (§1)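 Rat physical dependence liability study: drug infused at the stated mg/kg/day for 6 days, with saline-infused controls for 6 days. Body weight was recorded daily and expressed as % change from day 0 on days 1–4. Groups of 4–6 rats; values are means ±.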

Rattus norvegicus [4] = assay: The %change in weight from day 0 to day 2 after administering the compound at dose of 80 (mg/kg)/day in rat; type: functional; in short: as §1
Rattus norvegicus [5] = assay: The %change in weight from day 0 to day 2 after administering the compound at dose of 40 (mg/kg)/day in rat; type: functional; in short: as §1
Rattus norvegicus [6] = assay: The %change in weight from day 0 to day1 after administering the compound at dose of 80 (mg/kg)/day in rat; type: functional; in short: as §1
Rattus norvegicus [7] = assay: The %change in weight from day 0 to day 4 after administering the compound at dose of 40 (mg/kg)/day in rat; type: functional; in short: as §1
Rattus norvegicus [8] = assay: The %change in weight from day 0 to day1 after administering the compound at dose of 40 (mg/kg)/day in rat; type: functional; in short: as §1
Rattus norvegicus [9] = assay: The %change in weight from day 0 to day 4 after administering the compound at dose of 80 (mg/kg)/day in rat; type: functional; in short: as §1
Rattus norvegicus [10] = assay: The %change in weight from day 0 to day 3 after administering the compound at dose of 80 (mg/kg)/day in rat; type: functional; in short: as §1

SMILES | ED50 (Mus musculus) | ED50 (Rattus norvegicus [1]) | ED50 (Rattus norvegicus [2]) | Change (Rattus norvegicus [3]) | Change (Rattus norvegicus [4]) | Change (Rattus norvegicus [5]) | Change (Rattus norvegicus [6]) | Change (Rattus norvegicus [7]) | Change (Rattus norvegicus [8]) | Change (Rattus norvegicus [9]) | Change (Rattus norvegicus [10])
COc1ccc2c(c1)C13CCN(C)C(C2)[C@H]1[C@H](C)CC(=O)C3 (some centres not stated) | 2.65 µmol/kg | 9 µM/kg | – | – | – | – | – | – | – | – | –
CCC1CCCC23CCN(CC4CCC4)C(Cc4ccc(OC)cc42)[C@H]13 (some centres not stated) | > 25 µmol/kg | – | inactive | – | – | – | – | – | – | – | –
C[C@H]1CC(=O)CC23CCN(CC4CCC4)C(Cc4ccc(O)cc42)[C@H]13.O=C(O)C(O)C(O)C(=O)O (some centres not stated) | – | – | – | 6.1% | 3.1% | 2% | 1.7% | 9.6% | 1.2% | 9.5% | 5.3%
